ChEMBL document CHEMBL3108700, “Designing anti-inflammatory drugs from parasitic worms: a synthetic small molecule analogue of the Acanthocheilonema viteae product ES-62 prevents development of collagen-induced arthritis” (J Med Chem, 2013)
The source made the active and inactive calls.

Tests used:
Mus musculus [1] = assay: Antiinflammatory activity in DBA/1 mouse collagen-induced arthritis model assessed as reduction in number of PMA/ionomycin-stimulated total DLN cells expressing IL-17 at 50 ug/kg, sc administered 2 days prior to collagen challenge continued till day 21 post collagen challenge by flow cytometric analysis relative to control; type: functional, organism-based
How it was run: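 CIA mice given test agent (1 μg/dose) or PBS subcutaneously on days −2, 0 and 21. Draining lymph node cells (10^6/mL) in complete RPMI were stimulated ± 50 ng/mL PMA plus 500 ng/mL ionomycin, with 10 μg/mL brefeldin A for 5 h at 37 °C. Cells were surface-stained for CD4, CD8 and γδ, fixed and permeabilized, then stained for intracellular IFNγ and IL-17A. Gating used isotype controls. Cell numbers per individual mouse; naive n = 7, treated groups n = 13.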

Mus musculus [2] = assay: Antiinflammatory activity in DBA/1 mouse collagen-induced arthritis model assessed as reduction of disease scores at 50 ug/kg, sc administered 2 days prior to collagen challenge continued till day 21 post collagen challenge; type: functional, organism-based
How it was run: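 Collagen-induced arthritis mice were dosed subcutaneously (1 μg/dose) or given PBS on days −2, 0 and 21. Arthritis was scored clinically and hind paw width measured. Incidence was the % of mice with severity score ≥2 (cumulative) or ≥4 (high score). Results are mean ± SEM. Scores n = 13 per group, pooled from two experiments; paw width n = 7, from a single experiment.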

[3] = molecular target: T1, Toll-like receptor 4 (Mus musculus) (UniProt Q9QUK6); assay: Inhibition of TLR4 in BALB/c mouse BMDM assessed as reduction of LPS-stimulated IL-6 production at 5 ug/ml preincubated for 18 hrs followed by LPS challenge measured after 24 hrs by ELISA
T1 sequence (whole entry): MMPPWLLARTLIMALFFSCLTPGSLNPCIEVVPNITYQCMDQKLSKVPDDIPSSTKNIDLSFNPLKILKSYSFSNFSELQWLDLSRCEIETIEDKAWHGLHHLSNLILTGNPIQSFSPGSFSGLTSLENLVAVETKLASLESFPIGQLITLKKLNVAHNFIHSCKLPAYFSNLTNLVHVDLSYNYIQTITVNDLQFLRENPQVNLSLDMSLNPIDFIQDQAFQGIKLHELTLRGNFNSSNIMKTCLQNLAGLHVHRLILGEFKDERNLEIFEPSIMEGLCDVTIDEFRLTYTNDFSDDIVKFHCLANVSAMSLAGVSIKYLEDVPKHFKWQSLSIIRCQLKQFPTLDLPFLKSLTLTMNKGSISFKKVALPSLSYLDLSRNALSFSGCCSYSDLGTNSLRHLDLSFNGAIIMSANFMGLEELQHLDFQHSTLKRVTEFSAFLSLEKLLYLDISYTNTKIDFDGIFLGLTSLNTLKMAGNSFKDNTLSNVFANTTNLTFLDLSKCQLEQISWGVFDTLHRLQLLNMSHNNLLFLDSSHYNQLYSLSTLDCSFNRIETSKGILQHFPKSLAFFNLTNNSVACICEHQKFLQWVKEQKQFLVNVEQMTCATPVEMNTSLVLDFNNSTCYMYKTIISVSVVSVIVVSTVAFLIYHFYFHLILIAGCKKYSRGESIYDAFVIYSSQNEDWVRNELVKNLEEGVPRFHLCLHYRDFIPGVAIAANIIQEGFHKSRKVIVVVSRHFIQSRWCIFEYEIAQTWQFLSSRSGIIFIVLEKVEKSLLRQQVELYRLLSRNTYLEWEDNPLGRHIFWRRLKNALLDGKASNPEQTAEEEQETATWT
How it was run: (§1)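 BALB/c male bone marrow macrophages were differentiated 7 days with L929 supernatant (≥99% CD11b+/F4/80+). Cells were plated at 2 × 10^5/well in triplicate, rested overnight, and given compounds at 5 μg/mL for 18 h. They were then stimulated with 100 ng/mL S. minnesota LPS, 10 ng/mL Pam3CSK4 (BLP) or 0.01 μM CpG for 24 h. Supernatant IL-12p40 and IL-6 were measured by ELISA (sensitivity 16 pg/mL).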

[4] = molecular target: T2, Toll-like receptor 9 (Mus musculus) (UniProt Q9EQU3); assay: Inhibition of TLR9 in BALB/c mouse BMDM assessed as downregulation of CpG-stimulated IL-6 level at 5 ug/ml preincubated for 18 hrs followed by CpG challenge measured after 24 hrs by ELISA relative to control; how it was run: as §1
T2 sequence (whole entry): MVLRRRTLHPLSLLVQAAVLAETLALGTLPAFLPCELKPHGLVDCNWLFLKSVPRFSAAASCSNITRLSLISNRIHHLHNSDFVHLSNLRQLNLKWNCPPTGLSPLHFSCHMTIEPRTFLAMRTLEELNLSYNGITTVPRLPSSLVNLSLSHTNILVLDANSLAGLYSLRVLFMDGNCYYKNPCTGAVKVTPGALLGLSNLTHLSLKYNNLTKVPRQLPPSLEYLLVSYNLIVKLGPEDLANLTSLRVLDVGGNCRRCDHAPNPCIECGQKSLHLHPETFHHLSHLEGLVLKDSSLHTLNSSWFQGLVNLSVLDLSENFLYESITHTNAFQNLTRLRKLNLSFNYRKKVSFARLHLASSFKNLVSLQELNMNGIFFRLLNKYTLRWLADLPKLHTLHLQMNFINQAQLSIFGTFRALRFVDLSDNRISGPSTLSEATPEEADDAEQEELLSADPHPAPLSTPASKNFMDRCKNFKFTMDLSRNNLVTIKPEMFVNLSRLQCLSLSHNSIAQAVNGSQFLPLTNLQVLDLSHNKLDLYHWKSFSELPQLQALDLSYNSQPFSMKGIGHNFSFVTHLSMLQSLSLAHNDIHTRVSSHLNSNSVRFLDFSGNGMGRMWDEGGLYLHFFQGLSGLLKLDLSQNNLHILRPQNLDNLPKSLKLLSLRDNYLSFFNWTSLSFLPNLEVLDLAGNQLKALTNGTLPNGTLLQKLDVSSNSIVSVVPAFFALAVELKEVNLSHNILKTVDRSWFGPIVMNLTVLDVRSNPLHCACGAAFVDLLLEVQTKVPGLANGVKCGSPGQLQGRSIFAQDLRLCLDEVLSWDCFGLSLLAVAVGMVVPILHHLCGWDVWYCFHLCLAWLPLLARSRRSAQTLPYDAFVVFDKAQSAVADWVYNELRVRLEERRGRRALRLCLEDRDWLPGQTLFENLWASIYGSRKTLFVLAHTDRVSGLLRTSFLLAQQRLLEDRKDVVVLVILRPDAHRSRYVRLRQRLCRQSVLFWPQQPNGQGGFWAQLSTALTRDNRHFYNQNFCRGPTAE

Mus musculus [5] = assay: Antiinflammatory activity in DBA/1 mouse collagen-induced arthritis model assessed as reduction in number of CD8+ T cells at 50 ug/kg, sc administered 2 days prior to collagen challenge continued till day 21 post collagen challenge; type: functional, organism-based; conditions: T-cell
How it was run: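 Dosing was 1 μg/dose or PBS given subcutaneously on days −2, 0 and 21 of CIA. Total, CD4+, CD8+ and γδ T cell numbers in draining lymph nodes were counted by flow cytometry for each mouse. Naive mice not exposed to collagen served as a further control (naive n = 7; PBS and treated n = 13).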

CN(C)CCS(=O)(=O)Cc1ccc(Br)cc1
active: Activity (Mus musculus [1]) | Activity (Mus musculus [2]) | inhibition [3] | inhibition [4] | Activity (Mus musculus [5])
